# Bioassay records from PubChem BioAssay.
# KCNQ1 act: potentiates or activates the human KCNQ1 potassium channel; CHO-K1 KCNQ1, thallium flux FluxOR fluorescence; stronger effect = higher value; 310,000 tested, 0.35% active; P51787; B-score at 10 µM;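 active means fluorescence ratio B-score, a plate-corrected score, at least three library SD, with initial intensity B-score within 5 SD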
#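 assay system = CHO-K1 cells stably expressing KCNQ1 | medium = assay buffer, equal DMSO in all wells | timing = 37 °C overnight plating, 90-min dark dye load, 20-min compound pretreatment | measured by = kinetic FluxOR thallium fluorescence, 10-s 1-Hz baseline, 110-s post-stimulus read | measure = fluorescence change relative to baseline, converted to B score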
# KCNK3 block: human KCNK3 channel inhibition, primary screen; O14649; CHO-KCNK3 thallium flux, FluxOR fluorescence; stronger effect = lower value; B-score at 10 µM; 340,000 tested, 0.84% active; AID 602410;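 active means B-score under library mean minus 4 SD, starting fluorescence ratio at most library mean plus 5 SD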;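 further: more negative B-score means stronger inhibition of thallium flux through KCNK3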
# KCNK9 block: inhibitors of human KCNK9 two-pore domain potassium channel | Q9NPC2 | HEK293 KCNK9, FluxOR thallium flux fluorescence; stronger effect = lower value | B-score at 10 µM | 310,000 tested, 1.2% active;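 active means ratio B-score over 3 SD below the library mean, with starting fluorescence within 5 SD of its mean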;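 further: negative B-score means less thallium flux so channel inhibition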
# hERG rescue: hERG (human) protection from proarrhythmic block. Q12809. CHO-hERG, FluxOR thallium flux, dofetilide IC70 present. activation (rescue from dofetilide block), less the hit threshold, % at 10 µM. 310,000 tested, 0.51% active;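 active means activation above the mean of controls blocked by dofetilide plus 5 SD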;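 further: thallium influx through hERG after potassium depolarization seen as dye fluorescence rise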
# Target sequence (Q12809 whole entry, looked up): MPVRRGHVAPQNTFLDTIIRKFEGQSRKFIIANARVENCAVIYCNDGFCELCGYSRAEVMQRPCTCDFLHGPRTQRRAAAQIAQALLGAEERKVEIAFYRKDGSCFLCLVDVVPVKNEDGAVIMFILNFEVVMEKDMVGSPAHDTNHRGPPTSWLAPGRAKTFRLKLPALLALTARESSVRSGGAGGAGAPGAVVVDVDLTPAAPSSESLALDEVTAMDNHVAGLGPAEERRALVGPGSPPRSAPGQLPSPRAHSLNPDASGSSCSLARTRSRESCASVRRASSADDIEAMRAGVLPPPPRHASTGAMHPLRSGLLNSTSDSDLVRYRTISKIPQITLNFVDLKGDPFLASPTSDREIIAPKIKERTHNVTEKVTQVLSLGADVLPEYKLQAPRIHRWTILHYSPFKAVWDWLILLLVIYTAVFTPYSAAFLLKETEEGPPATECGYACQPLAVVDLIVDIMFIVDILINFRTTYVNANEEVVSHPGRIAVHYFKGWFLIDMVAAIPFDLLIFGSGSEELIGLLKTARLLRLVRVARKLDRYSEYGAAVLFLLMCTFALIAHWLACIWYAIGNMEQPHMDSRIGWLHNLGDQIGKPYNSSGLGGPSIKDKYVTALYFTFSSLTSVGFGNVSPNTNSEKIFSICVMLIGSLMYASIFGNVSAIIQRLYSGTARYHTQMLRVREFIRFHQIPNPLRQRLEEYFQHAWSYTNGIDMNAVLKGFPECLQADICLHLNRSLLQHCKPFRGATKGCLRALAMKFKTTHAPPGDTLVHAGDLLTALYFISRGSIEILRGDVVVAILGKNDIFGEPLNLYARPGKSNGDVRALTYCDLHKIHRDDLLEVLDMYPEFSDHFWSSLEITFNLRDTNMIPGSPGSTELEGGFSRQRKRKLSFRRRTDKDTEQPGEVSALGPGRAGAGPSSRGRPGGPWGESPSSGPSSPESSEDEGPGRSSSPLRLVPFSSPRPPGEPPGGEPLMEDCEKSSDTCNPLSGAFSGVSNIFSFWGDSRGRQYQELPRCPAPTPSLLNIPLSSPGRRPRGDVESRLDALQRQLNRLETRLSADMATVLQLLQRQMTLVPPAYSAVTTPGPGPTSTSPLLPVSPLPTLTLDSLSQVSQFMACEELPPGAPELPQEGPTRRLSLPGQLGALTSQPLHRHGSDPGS
# KCNQ1 block: blocks the human KCNQ1 potassium channel; B-score at 10 µM; CHO-K1 KCNQ1, FluxOR thallium flux fluorescence; stronger effect = higher value; P51787; 310,000 tested, 1.3% active;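 active means compounds whose thallium flux B-score, printed positive for inhibition, exceeds three library SD while starting fluorescence stays within three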;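 further: channel opened by potassium depolarization with thallium stimulus after 20 min compound exposure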
# KCNK9 block conf: human KCNK9 inhibitor confirmation | AID 492992 | 4,900 tested, 43% active | shares compounds with KCNK9 block | HEK293 KCNK9 cells, FluxOR thallium flux fluorescence | inhibition, % at 10 µM;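 active means thallium signal inhibited by more than 5 SD of the compound-free buffer control wells, on both duplicate plates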
# Kir2-1 spec: tests whether KCNK9 modulators also affect mouse Kir2.1; 4,900 tested, 4% active; shares compounds with KCNK9 block; inhibition, % at 10 µM; AID 492993; Kir2.1 cells, FluxOR thallium flux fluorescence;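 active means thallium signal drop more than 5 SD beyond the mean of the no-compound control wells, seen in both duplicate plates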;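 further: signal is fluorescence rise after thallium addition divided by baseline fluorescence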
# KCNK9 uninduced: second check of KCNK9 modulator effects in non-induced HEK293 cells. shares compounds with KCNK9 block. FluxOR thallium flux. inhibition, % at 10 µM. 4,900 tested, 40% active. AID 492997;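 active means thallium signal drop beyond 5 SD of the untreated control mean, on both duplicate plates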
# A number is an active result; . = inactive; / = no result given. A selection: hits, their analogues and other compounds. The true share with any hit is near 3.1%.
SMILES,KCNQ1 act,KCNK3 block,KCNK9 block,hERG rescue,KCNQ1 block,KCNK9 block conf,Kir2-1 spec,KCNK9 uninduced
CCc1cccc2c(C(=O)CSc3nnc(C4CC4)o3)c[nH]c12,/,.,/,/,/,/,/,/
O=C(CN(c1cccc(C(F)(F)F)c1)S(=O)(=O)c1ccc(Cl)c([N+](=O)[O-])c1)NCc1ccccc1Cl,.,.,-8.3,.,.,42%,.,36%
COc1ccccc1C1CCN(Cc2ccc3ccccc3c2)CC1,.,.,.,.,.,.,28%,.
COc1ccc(C(=O)N/N=C/c2ccc(OC)c(CN3CCN(c4ccc(F)cc4)CC3)c2)cc1,.,.,.,.,.,.,.,.
Cc1cccc(NC(=O)CN2CCc3cc4c(cc3C2)OCCCO4)c1,.,.,.,.,.,.,.,.
CCCC(=O)NC(=S)c1c(C)n(C)n(-c2ccccc2)c1=O,.,.,.,.,.,/,/,/
CCCCSc1nnc2n(CCc3ccccc3)c(=O)c3c4c(sc3n12)COC(C)(C)C4,.,.,.,.,.,.,.,.
O=c1cc(N2CCCCC2)c(-c2ccccc2)nn1Cc1ccc(F)cc1,.,.,-12,.,.,60%,.,36%
CCOc1cc(/C=C2\C(=N)N3N=CSC3=NC2=O)ccc1OS(=O)(=O)c1ccccc1,.,.,.,.,.,.,.,.
Cc1cc(OCC(=O)N[C@@H](CSCc2ccccc2)C(=O)O)c2c(C)c(C)c(=O)oc2c1,.,.,.,.,.,/,/,/
COc1ccc(C(=O)N2c3cc4c(cc3C(C)=CC2(C)C)OCO4)cc1,.,.,-11.1,.,.,26.5%,.,42.5%
O=C(NCc1ccc2c(c1)OCO2)C(=O)NCC1OCCCN1S(=O)(=O)c1cc(F)ccc1F (centres undefined),.,.,.,.,.,/,/,/
Cc1ccc(-c2csc(NC(=O)CSC3=NCCS3)n2)cc1,.,.,.,.,.,.,.,.
Cc1cc(N/N=C/c2ccccc2Cl)nc(NCc2ccccc2)n1,.,.,.,.,.,.,.,.
COc1ccc(CN(CC2CCC(C(=O)O)CC2)C(=S)Nc2ccc(C)c(Cl)c2)cc1 (centres undefined),.,.,.,.,.,/,/,/
CCn1c(=NC(=O)CSC(C)=O)sc2ccccc21,.,.,.,.,.,/,/,/
O=S(=O)(c1ccc(Br)cc1)n1c(Cc2ccccc2)nc2ccccc21,.,.,.,.,.,/,/,/
Cc1cc(Nc2ccccc2)n2nc(C)c(-c3ccccc3)c2n1,.,.,.,.,.,/,/,/
CCCc1nc(SCC(=O)N2CCCc3ccccc32)c2c(=O)n(C)c(=O)n(C)c2n1,.,.,.,.,.,.,.,.
COc1ccc(CN(C)C(=O)C(Cc2ccccc2)NC(=O)c2ccccc2)c(OC)c1 (centres undefined),.,.,.,.,.,/,/,/
CSCc1ccc(C(=O)N2CCCC(Nc3ccc4c(c3)OCCO4)C2)o1 (centres undefined),.,.,.,.,.,.,.,.
C/C(=N/OC(=O)c1ccc(C)cc1)c1cccs1,.,.,.,.,.,/,/,/
COc1cc2c(-c3ccc4[nH]ccc4c3)c(-c3ccc(C#N)cc3)oc(=O)c2cc1OC,/,.,/,/,/,/,/,/
CCc1cc2c(-c3ccccc3)cc(=O)oc2cc1OCC(C)=O,.,.,.,.,.,/,/,/
CC1CCCCN1C(=O)CSc1nc(C2CC2)nc2c1cnn2-c1ccccc1 (centres undefined),.,.,-11,.,.,56%,.,.
SMILES,KCNQ1 act,KCNK3 block,KCNK9 block,hERG rescue,KCNQ1 block,KCNK9 block conf,Kir2-1 spec,KCNK9 uninduced
CC(C)CNC(=O)c1nn(Cc2ccccc2)c(=O)c2ccccc12,.,.,.,.,.,/,/,/
Cc1ccc(C(=O)N/C(=C\c2ccco2)C(=O)NCCN2CCOCC2)cc1C,.,.,.,.,.,/,/,/
O=C(Nc1cc([N+](=O)[O-])c2[nH]c(=O)c3ccccc3c2c1)C(F)(F)F,/,.,/,/,/,/,/,/
CCOC(=O)C1=C(CSc2nc3c(cc2C#N)CN(C)CC3)OC(N)=C(C#N)C1c1ccccc1 (centres undefined),/,.,/,/,/,/,/,/
CC1(C)NC(=O)N(CC(O)COc2ccccc2C(=O)Nc2ccccc2)C1=O (centres undefined),.,.,-15,.,.,58%,.,.
CN(Cc1ccccc1)C1CCCN(C(=O)c2ccc(Cl)s2)C1 (centres undefined),.,.,.,.,.,.,.,.
CC(=O)Nc1ccc(C=NNc2ccc([N+](=O)[O-])cc2S(=O)(=O)Nc2ccccc2C(=O)O)cc1,/,.,/,/,/,/,/,/
CC(=O)N1CCCc2cc(S(=O)(=O)N3CCCC(C(=O)N4CCN(c5ccccc5)CC4)C3)ccc21 (centres undefined),.,.,.,.,.,/,/,/
CCCCN(C)C(=O)c1cccc(OC2CCN(CC(C)(C)C)CC2)c1,.,.,-12,.,.,.,.,.
CO/N=C/c1ccc(N2CCOCC2)c([N+](=O)[O-])c1,.,.,.,.,.,/,/,/
COc1ccc(/C=C2\SC(=S)N(CC(=O)NC3C=CS(=O)(=O)C3)C2=O)cc1 (centres undefined),.,.,.,.,.,/,/,/
CC(C)(C)CC(=O)Nc1nnc(C(F)(F)F)s1,.,.,.,.,.,/,/,/
CC(=O)Nc1cccc(OCCCNS(=O)(=O)c2ccc(C#N)cc2)c1,.,.,.,.,.,/,/,/
O=c1nc(SCc2ccc(Cl)cc2)nc(-c2ccccc2)[nH]1,.,.,.,.,.,.,.,.
Cc1ccc(C)n1-n1cnc2sc(-c3ccccc3)cc2c1=O,.,.,-14,.,.,44%,.,26%
C=C(C(=O)c1ccccc1)C(CC(=O)c1ccccc1)c1ccccc1 (centres undefined),.,.,-13,.,.,45%,.,44%
OC(CSc1c(Cl)cccc1Cl)CN1CCN(c2ccc(F)cc2)CC1 (centres undefined),.,.,.,.,.,.,.,.
COc1ccc(-c2noc(CNC(=O)c3ccoc3C)n2)cc1,.,.,.,.,.,/,/,/
CC(c1ccccc1)N(CC(=O)NC1CCCCC1)S(=O)(=O)c1cccc(C(F)(F)F)c1 (centres undefined),.,.,-8.2,.,.,49%,.,47%
O=C(CCl)N(c1ccccc1)c1c[nH]c2ccccc12,.,.,.,.,.,/,/,/
COC(=O)/C=C/c1cnc[nH]1,.,.,.,.,.,/,/,/
C/C(=N\NC(=O)c1ccc(Br)cc1)C1C(=O)c2ccccc2C1=O,.,.,.,.,.,/,/,/
NC(=O)NC(Cc1ccccc1)C(=O)NCCCSc1ccccc1 (centres undefined),.,.,.,.,.,/,/,/
CCOC(=O)C1=C(CCl)NC(=O)NC1c1ccc2c(c1)OCO2 (centres undefined),.,.,.,.,.,/,/,/
